Measured values from ChEMBL document CHEMBL4152257, “Discovery of novel β-carboline/acylhydrazone hybrids as potent antitumor agents and overcome drug resistance” (Eur J Med Chem, 2018).

What was measured:
MDA-MB-231 = assay: Antiproliferative activity against human MDA-MB-231 cells at 1 uM after 48 to 72 hrs by MTT assay relative to control; type: functional
How it was run: (§1)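 Single-concentration screen in the MTT proliferation assay: log-phase cells seeded and allowed to adhere, exposed to compound at 1 µM for 48 h or 72 h, MTT added for 2-3 h, formazan dissolved in DMSO; percent inhibition versus control.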

NCI-H460 [1] = assay: Antiproliferative activity against human H460 cells at 1 uM after 48 to 72 hrs by MTT assay relative to control; type: functional; how it was run: as §1
A549 = assay: Antiproliferative activity against human A549 cells after 48 to 72 hrs by MTT assay; type: functional, cell-based
How it was run: (§2)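 Cells in log phase seeded and allowed to adhere, then exposed to graded compound concentrations for 48 h or 72 h; MTT added for a further 2-3 h, formazan dissolved in DMSO. IC50 taken from dose-response curves; mean ± SD of at least three independent experiments.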

[2] = Resistance index, ratio of IC50 for human A549/TR cells to IC50 for human A549 cells; type: functional
A549/TR = assay: Antiproliferative activity against human A549/TR cells after 48 to 72 hrs by MTT assay; type: functional, cell-based; how it was run: as §2
A2780S = assay: Antiproliferative activity against human A2780S cells after 48 to 72 hrs by MTT assay; type: functional, cell-based; how it was run: as §2
HUVEC = assay: Antiproliferative activity against HUVEC after 48 to 72 hrs by MTT assay; type: cell-based; conditions: Homo sapiens; how it was run: as §2
MCF7 [3] = assay: Cell cycle arrest in human MCF7 cells assessed as accumulation at G0/G1 phase at 3 uM after 18 hrs by propidium iodide staining based flow cytometry (reference value: 45.22%); type: functional
MCF7 [4] = assay: Cell cycle arrest in human MCF7 cells assessed as accumulation at G2/M phase at 10 uM after 18 hrs by propidium iodide staining based flow cytometry (reference value: 9.98%); type: functional
MCF7 [5] = assay: Cell cycle arrest in human MCF7 cells assessed as accumulation at G2/M phase at 30 uM after 18 hrs by propidium iodide staining based flow cytometry (reference value: 9.98%); type: functional
MCF7 [6] = assay: Cell cycle arrest in human MCF7 cells assessed as accumulation at S phase at 100 uM after 18 hrs by propidium iodide staining based flow cytometry (reference value: 44.80%); type: functional
MCF7 [7] = assay: Cell cycle arrest in human MCF7 cells assessed as accumulation at G2/M phase at 100 uM after 18 hrs by propidium iodide staining based flow cytometry (reference value: 9.98%); type: functional
MCF7 [8] = assay: Induction of apoptosis in human MCF7 cells assessed as viable cells at 3 uM after 48 hrs by annexin V-FITC/PI dual staining based flow cytometry (reference value: 77.8%); type: functional; conditions: MCF7, 48 h, read-out: Activity
MCF7 [9] = assay: Induction of apoptosis in human MCF7 cells assessed as early apoptotic cells at 3 uM after 48 hrs by annexin V-FITC/PI dual staining based flow cytometry (reference value: 11%); type: functional
MCF7 [10] = assay: Induction of apoptosis in human MCF7 cells assessed as late apoptotic cells at 3 uM after 48 hrs by annexin V-FITC/PI dual staining based flow cytometry (reference value: 11.1%); type: functional
MCF7 [11] = assay: Induction of apoptosis in human MCF7 cells assessed as viable cells at 10 uM after 48 hrs by annexin V-FITC/PI dual staining based flow cytometry (reference value: 77.8%); type: functional; conditions: MCF7, 48 h, read-out: Activity
MCF7 [12] = assay: Induction of apoptosis in human MCF7 cells assessed as late apoptotic cells at 10 uM after 48 hrs by annexin V-FITC/PI dual staining based flow cytometry (reference value: 11.1%); type: functional
MCF7 [13] = assay: Induction of apoptosis in human MCF7 cells assessed as necrotic cells at 10 uM after 48 hrs by annexin V-FITC/PI dual staining based flow cytometry (reference value: 0.16%); type: functional
MCF7 [14] = assay: Induction of apoptosis in human MCF7 cells assessed as viable cells at 30 uM after 48 hrs by annexin V-FITC/PI dual staining based flow cytometry (reference value: 77.8%); type: functional; conditions: MCF7, 48 h, read-out: Activity
MCF7 [15] = assay: Induction of apoptosis in human MCF7 cells assessed as early apoptotic cells at 100 uM after 48 hrs by annexin V-FITC/PI dual staining based flow cytometry (reference value: 11%); type: functional
MCF7 [16] = assay: Induction of apoptosis in human MCF7 cells assessed as necrotic cells at 100 uM after 48 hrs by annexin V-FITC/PI dual staining based flow cytometry (reference value: 0.16%); type: functional
NCI/ADR-RES [17] = assay: Induction of apoptosis in human MCF7/ADR cells assessed as viable cells at 3 uM after 48 hrs by annexin V-FITC/PI dual staining based flow cytometry (reference value: 89.8%); type: functional; conditions: read-out: Activity
NCI/ADR-RES [18] = assay: Induction of apoptosis in human MCF7/ADR cells assessed as necrotic cells at 3 uM after 48 hrs by annexin V-FITC/PI dual staining based flow cytometry (reference value: 2.43%); type: functional
NCI/ADR-RES [19] = assay: Induction of apoptosis in human MCF7/ADR cells assessed as necrotic cells at 10 uM after 48 hrs by annexin V-FITC/PI dual staining based flow cytometry (reference value: 2.43%); type: functional
NCI/ADR-RES [20] = assay: Induction of apoptosis in human MCF7/ADR cells assessed as viable cells at 30 uM after 48 hrs by annexin V-FITC/PI dual staining based flow cytometry (reference value: 89.8%); type: functional; conditions: read-out: Activity
NCI/ADR-RES [21] = assay: Induction of apoptosis in human MCF7/ADR cells assessed as late apoptotic cells at 30 uM after 48 hrs by annexin V-FITC/PI dual staining based flow cytometry (reference value: 5.02%); type: functional
NCI/ADR-RES [22] = assay: Induction of apoptosis in human MCF7/ADR cells assessed as late apoptotic cells at 100 uM after 48 hrs by annexin V-FITC/PI dual staining based flow cytometry (reference value: 5.02%); type: functional
NCI/ADR-RES [23] = assay: Induction of apoptosis in human MCF7/ADR cells assessed as necrotic cells at 100 uM after 48 hrs by annexin V-FITC/PI dual staining based flow cytometry (reference value: 2.43%); type: functional
NCI-H460 [24] = assay: Antitumor activity against human H460 cells xenografted in athymic nude Balb/C mouse assessed as tumor growth inhibition at 100 mg/kg, po administered 3 times per week measured on day 18 relative to control; type: functional; conditions: 432 h, read-out: TGI
How it was run: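 Nude mice (5-6 weeks old, female) implanted sc in right flank with 5 × 10^6 H460 cells in HBSS; at 100 mm3 tumours, randomised 6 per group to vehicle, oral 100 mg/kg three times weekly, or ip 30 mg/kg once weekly. Tumour volume by caliper every 2 days as (π/6) × length × width²; body weight recorded; inhibition from tumour weights versus control.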

Mus musculus [25] = assay: Toxicity in athymic nude Balb/C mouse xenografted with human H460 cells assessed as body weight loss at 100 mg/kg, po administered 3 times per week measured every 2 days; type: organism-based; conditions: in vivo, 48 h
How it was run: (§3)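 Nude mice, 5-to-6-week-old females, given 5 × 10^6 H460 cells sc in right flank in HBSS; at 100 mm3 tumour volume randomized, 6 per group. Vehicle; oral 100 mg/kg three times weekly; or ip 30 mg/kg once weekly. Toxicity signs and mortality observed daily; body weight measured every 2 days.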

Mus musculus [26] = assay: Toxicity in athymic nude Balb/C mouse xenografted with human H460 cells assessed as effect on feeding behaviour at 100 mg/kg, po administered 3 times per week measured every 2 days; type: organism-based; conditions: in vivo, 48 h; how it was run: as §3

For `N#Cc1ccc(COc2cccc(/C=N/NC(=O)c3cc4c(cn3)[nH]c3ccccc34)c2)cc1`, the inhibition at 1 µM (MDA-MB-231) was 29.6%, the inhibition at 1 µM (NCI-H460 [1]) was 51% and the IC50 (A549) was 1.37 µM. The “Ratio IC50” value [2] was 2.28, the IC50 (A549/TR) was 3.13 µM and the IC50 (A2780S) was 3.02 µM. It also gave an IC50 (HUVEC) of 88.6 µM, an Activity (MCF7 [3]) of 34.57% and an Activity (MCF7 [4]) of 7.57%. The Activity (MCF7 [5]) was 6.06%, the Activity (MCF7 [6]) was 53.88% and the Activity (MCF7 [7]) was 4.29%. For the same molecule, the viability at 3 µM (MCF7 [8]) was 66.8%, the Activity (MCF7 [9]) was 15.3% and the Activity (MCF7 [10]) was 17.6%. For the same molecule, the viability at 10 µM (MCF7 [11]) was 66.6%, the Activity (MCF7 [12]) was 20.1% and the Activity (MCF7 [13]) was 0.3%. The viability at 30 µM (MCF7 [14]) was 50.9%, the Activity (MCF7 [15]) was 13% and the Activity (MCF7 [16]) was 0.76%. For the same molecule, the viability at 3 µM (NCI/ADR-RES [17]) was 84.3%, the Activity (NCI/ADR-RES [18]) was 6.04% and the Activity (NCI/ADR-RES [19]) was 6.4%. It also gave a viability at 30 µM (NCI/ADR-RES [20]) of 64.8%, an Activity (NCI/ADR-RES [21]) of 21.9% and an Activity (NCI/ADR-RES [22]) of 30.2%. It also gave an Activity (NCI/ADR-RES [23]) of 9.14%, an inhibition in vivo at 100 mg/kg (NCI-H460 [24]) of 17.2% and an Activity (Mus musculus [25]) of less than 5%. For the same molecule, the Activity (Mus musculus [26]) was “Non-Toxic”.
